Measurements from different studies.
Protocols differ between the studies behind these lines. pIC50: −log10 of the molar value.

`CCOC(=O)[C@@]12C[C@@H]1[C@@H](n1ccc3c(NC)nc(C#Cc4ccc(Cl)s4)nc31)[C@H](O)[C@@H]2O` has an AUC(0-t) of 34 ng·h/mL (male Sprague-Dawley rat, plasma; oral, 1 mg/kg).
For `c1ccc(-c2nc(N3CCCC3c3ccccn3)c3ccccc3n2)nc1` (stereo not shown), the Papp was 21.4 ×10⁻⁶ cm/s (PAMPA; 10 µM, 3 h, pH 7.4).
`CC1(C)CC[C@]2(C)CC[C@]3(C)[C@H]4CC=C5[C@@H](CC[C@H](O)C5(C)C)[C@]4(C)CC[C@@]3(C)[C@@H]2C1` gave a pIC50 of 4.18 (HCT-116; cell growth or viability, WST-1).
`COC(=O)c1c(C)ncn1CC(c1c[nH]c2ccc(C)cc12)c1c[nH]c2ccc(C)cc12` gave a CC50 of > 20 µM (DH82; cell growth or viability, MTS; 24 h).
`CC(C)Nc1ccnc(Nc2cccc(-c3cc[nH]n3)c2)n1` has a Papp of 1740 ×10⁻⁶ cm/s (PAMPA; 50 nM, 30 min).
The pIC50 of `CC(=O)O[C@@H]1c2c(ccc3ccc(=O)oc23)OC(C)(C)[C@@H]1OC(=O)C1(C)OC1C` (stereo partly shown) is reported as 4.30 (HCT-116; cell growth or viability, WST-1).
`Cn1ccnc1CNc1nc(-c2ccccn2)nc2ccccc12` has a Papp of 27 ×10⁻⁶ cm/s (PAMPA; 10 µM, 3 h, pH 7.4).
`CONc1ccnc(Nc2cccc(-c3cccnc3)c2)n1` has a Papp of 1300 ×10⁻⁶ cm/s (PAMPA; 50 nM, 30 min).
`CCCCCCCCCCCCCCCCOP(=O)([O-])OCC[N+](C)(C)C` has a CC50 of > 20 µM (DH82; cell growth or viability, MTS; 24 h).
`c1ccc(C2CCN(c3nc(-c4cnn5c4CCCC5)nc4ccccc34)C2)nc1` (stereo not shown) gave a Papp of 36.7 ×10⁻⁶ cm/s (PAMPA; 10 µM, 3 h, pH 7.4).
